The test system of data set [1] is BALB/3T3. As to the kind of experiment: Antiproliferative activity against mouse BALB/3T3 cells after 72 hrs by SRB assay. The format is cell-based. Particulars: BALB/3T3, 72 h. In a few lines:
(§1)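 Adherent cells plated at 1 × 10^4 per well 24 h before treatment, then exposed 72 h to compounds diluted from 20 mg/mL DMSO stock (0.01–1000 µg/mL). Fixed in cold 50% TCA at 4°C for 1 h, stained with 0.4% sulforhodamine B, bound dye extracted with 10 mM Tris, OD at 540 nm. Triplicates, 3–5 experiments; IC50 per experiment, mean ± SD.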

Data set [2] can be described thus: Antiproliferative activity against HLMEC after 72 hrs by SRB assay. The arrangement: species or system Homo sapiens. In a few lines:
as §1

Data set [3] relates to HL-60. As to the kind of experiment: Antiproliferative activity against human HL60 cells at 290 uM after 72 hrs by MTT assay. Type of data set: functional, cell-based. In a few lines:
(§2)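 MTT read-out in leukemia cells exposed 72 h to the highest concentration, 100 µg/ml (290 µM), expressed as % proliferation inhibition. Cells seeded at 1 × 10^4 per well 24 h beforehand; MTT for 4 h, DMF/SDS lysis, 570 nm.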
Background: Tetrazolium dyes change colour on reduction, which living cells bring about.

Data set [4] deals with HL60/MX2. As to the kind of experiment: Antiproliferative activity against human HL60/MX2 cells at 290 uM after 72 hrs by MTT assay. The format is functional, cell-based. The method in brief: as §2
Data set [5] deals with MCF7. As to the kind of experiment: Antiproliferative activity against human MCF7 cells after 72 hrs by SRB assay. The format is functional, cell-based. Particulars: MCF7, 72 h. In a few lines: as §1
Background: In SRB staining, fixed cells bind dye roughly in proportion to their protein.

In data set [6] the test system is BALB/3T3. As to the kind of experiment: (§3) Antiproliferative activity against mouse BALB/3T3 cells at 290 uM after 72 hrs by SRB assay. The format is cell-based. The following applies: balb/3t3, 72 h, 290 µM. The method in brief: (§4)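 SRB test of adherent cells after 72 h exposure at the highest concentration, 100 µg/ml (290 µM). Cells plated at 1 × 10^4 per well 24 h before treatment; TCA fixation, 0.4% SRB staining, OD 540 nm. Result expressed as % inhibition of proliferation.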

For data set [7], the system named is MCF10. As to the kind of experiment: Antiproliferative activity against human MCF10 cells after 72 hrs by SRB assay. Type of data set: cell-based. Particulars: MCF10, 72 h. In a few lines:
as §1

The nature of data set [8]: Antiproliferative activity against HLMEC at 290 uM after 72 hrs by SRB assay. The following applies: human. The method in brief: as §4
Data set [9] concerns MCF10. As to the kind of experiment: (§5) Antiproliferative activity against human MCF10 cells at 290 uM after 72 hrs by SRB assay. The format is cell-based. Particulars: mcf10, 72 h, 290 µM. In a few lines: as §4
For data set [10], the system named is MCF7. As to the kind of experiment: Antiproliferative activity against human MCF7 cells at 290 uM after 72 hrs by SRB assay. The format is functional. The method in brief: as §4
The nature of data set [11]: Antiproliferative activity against human LoVo/DX cells at 290 uM. The format is functional. The following applies: read-out: GI.
Data set [12] is described as follows: as §5. Type of data set: cell-based. The following applies: MCF10 cells, read-out: GI. The method in brief: as §4
For data set [13], the system named is A549. As to the kind of experiment: Antiproliferative activity against human A549 cells at 290 uM. Type of data set: functional. Particulars: read-out: GI.
A short description of data set [14]: as §3. Type of data set: cell-based. The following applies: BALB/3T3 cells, read-out: GI. The method in brief: as §4
Data set [15] has as its system LoVo. Briefly: Antiproliferative activity against human LoVo cells at 290 uM. The format is functional. The following applies: read-out: GI.
Data set [16] relates to HL-60. As to the kind of experiment: Antiproliferative activity against human HL60 cells after 72 hrs by MTT assay. The format is functional, cell-based. Particulars: HL-60, 72 h. In a few lines:
(§6)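 Leukemia cells seeded at 1 × 10^4 per well 24 h before adding compounds (0.01–1000 µg/mL from DMSO stock), exposed 72 h. MTT (5 mg/mL stock) added for 4 h, then DMF/SDS lysis mixture; absorbance at 570 nm read after 24 h. Triplicates per experiment, 3–5 repeats; IC50 calculated per experiment, reported as mean ± SD.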

For data set [17], the system named is HL60/MX2. Briefly: Antiproliferative activity against human HL60/MX2 cells after 72 hrs by MTT assay. Type of data set: functional, cell-based. Particulars: HL60/MX2, 72 h. In a few lines: as §6

Active and inactive are the calls of the source. The rule behind the calls is not given here.

In general, IC50 refers to the concentration that gives 50% inhibition.

In the case of `O=C(O)C1Cc2cc(O)c(O)cc2C=N1` (stereo not given), the IC50 in data set [1] amounted to 1830 µM; in data set [2], 1550 µM; in data set [5] it was 1240 µM. The “growth inhibition (GI)” value in data set [3] and in [4] was “inactive” in each case.

Take `O=C(O)C1CCc2cc(O)c(O)cc2C=N1` (stereo not given): the IC50 is 1590 µM in [2], 1700 µM in [5] and 3330 µM in data set [7]. Besides, the “growth inhibition (GI)” value in data set [3] and in [4] was “inactive” in each case. The Activity result in data set [6] was “Non-Toxic”.

For the compound `O=C(O)C1Cc2cc(O)cc(O)c2C=N1` (stereo not given), the Activity entry in data set [8], in data set [9] and in [6] was “Non-Toxic” throughout. The “growth inhibition (GI)” value in [3], in [10] and in data set [4] was “inactive” throughout.

Consider `CC(C)C[C@H](NC(=O)[C@@H](O)[C@H](N)Cc1ccccc1)C(=O)O` [UBENIMEX], for which the inhibition of growth at 290 µM in [11] came to 26.9%; in [13], 48%; in [10] (MCF7, 72 h, read-out: GI), 63.8%; in data set [15], 54.8%. For the same compound, the inhibition at 72 h, 290 µM in [12] amounted to 26.9%; in [14], 37.7%. This compound also yielded an IC50 in data set [5] of 150 µM.

In the case of `C[C@@]1(C(=O)O)Cc2cc(O)c(O)cc2C2C(Cl)C(=O)N21` (stereo not given in full), the IC50 in [1] was found to be 1960 µM; in data set [2], 1140 µM; in data set [5], 1200 µM; in [7], 1960 µM. Besides, the “growth inhibition (GI)” value in data set [3] and in [4] was “inactive” throughout.

`O=C(O)C1Cc2cc(O)c(I)cc2C=N1` (stereo not given): the Activity result in data set [8], in data set [9] and in [6] was “Non-Toxic” in each case. The “growth inhibition (GI)” value in data set [3], in [10] and in [4] was “inactive” in each case.

Consider `O=C(O)C1Cc2cc(O)c(O)c(Br)c2C=N1` (stereo not given), for which the IC50 in [16] came out at 156 µM; in data set [1] it was 183 µM; in data set [2], 126 µM; in data set [5], 224 µM; in [7] it was 904 µM. In addition, the “growth inhibition (GI)” value in data set [4] was “inactive”.

Consider `COc1cc2c(cc1OC)CCC(C(=O)OCc1ccccc1)(C(=O)OCc1ccccc1)N=C2`, for which the values for the 50% inhibitory concentration (IC50) in [1], in data set [2] and in data set [5] were 929 µM, 657 µM and 734 µM, respectively. In addition, the “growth inhibition (GI)” value in [3] is “inactive”.

Take `O=C(O)C1Cc2cc(O)c(O)c(O)c2C=N1` (stereo not given): the IC50 in data set [16] came to 124 µM; in [1], 235 µM; in [2], 150 µM; in data set [5] it was 84.7 µM; in data set [7], 249 µM; in data set [17], 149 µM.

In the case of `O=C(O)C1Cc2cc(O)c(Br)c(O)c2C=N1` (stereo not given), the Activity entry in data set [8], in data set [9] and in [6] was “Non-Toxic” each time. For the same compound, the “growth inhibition (GI)” value in [3], in data set [10] and in [4] was “inactive” throughout.

`CCOC(=O)C(Cc1cc(OCc2ccccc2)cc(OCc2ccccc2)c1)(NC=O)C(=O)OCC`: the values for the IC50 in [1] and in data set [2] were 68.6 µM and 46.5 µM, respectively. For the same compound, the “growth inhibition (GI)” value in data set [3], in data set [10] and in [4] was “inactive” throughout.

As to `O=C(O)C1Cc2c(O)c(O)cc(Br)c2C=N1` (stereo not given), the IC50 in [16] amounted to 104 µM; in data set [1] it was 1260 µM; in data set [2] it was 562 µM; in data set [5] it was 660 µM; in data set [7], 1440 µM; in data set [17], 247 µM.

Regarding `O=C(O)C1Cc2cc(O)c(O)c(I)c2C=N1` (stereo not given), the IC50 in data set [2] came out at 307 µM; in data set [5], 342 µM; in data set [7], 897 µM. For the same compound, the “growth inhibition (GI)” value in data set [3] and in data set [4] was “inactive” each time. In addition, the Activity entry in data set [6] was “Non-Toxic”.
